# ChEMBL document CHEMBL3763021 (Eur J Med Chem, 2016)
# Key:
# [1] = Inhibition of Sonic-induced hedgehog signalling in mouse NIH3T3 cells after 48 hrs by Gli-luciferase reporter assay; format: cell-based; settings: NIH3T3, 48 h
# Method in brief: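 NIH3T3 cells stably carrying a Gli-luciferase reporter were kept in DMEM with 10% FBS and 1 µg/mL puromycin, then seeded at 2×10^4 cells/well overnight at 37 °C. Compounds at 0.05–300 nM (8 concentrations) were added in medium with 0.5% FBS and 0.7 µg/mL Sonic Hh agonist, n=4 wells, for 48 h. Readout was the Firefly/Renilla luciferase ratio in lysates.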
# [2] = Cmax in Sprague-Dawley rat at 5 mg/kg, po by LC/MS/MS analysis; format: ADME, organism-based; set-up: dose 5 mg/kg, route oral; settings: in vivo
# Method in brief: (§1)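 Male SD rats, 180–240 g, 3 per compound; single dose of 1 mg/kg iv or 5 mg/kg po, dosing volume 5 mL/kg. Blood was sampled from 2 min to 24 h and centrifuged at 4 °C. Plasma underwent protein precipitation, then LC/MS/MS in SRM mode with an internal standard. Parameters were derived by noncompartmental analysis.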
# [3] = Mean resident time (0 to t) in Sprague-Dawley rat at 1 mg/kg, iv by LC/MS/MS analysis; format: ADME, organism-based; settings: in vivo; method in brief: as §1
# [4] = Mean resident time (0 to t) in Sprague-Dawley rat at 5 mg/kg, po by LC/MS/MS analysis; format: ADME, organism-based; settings: in vivo; method in brief: as §1
# [5] = Oral bioavailability in Sprague-Dawley rat at 5 mg/kg; format: ADME, organism-based; settings: in vivo; method in brief: as §1
# [6] = AUC (0 to t) in Sprague-Dawley rat at 5 mg/kg, po by LC/MS/MS analysis; format: ADME, organism-based; settings: in vivo; method in brief: as §1
# [7] = Clearance in Sprague-Dawley rat at 1 mg/kg, iv by LC/MS/MS analysis; format: ADME, organism-based; settings: in vivo; method in brief: as §1
# [8] = AUC (0 to t) in Sprague-Dawley rat at 1 mg/kg, iv by LC/MS/MS analysis; format: ADME, organism-based; settings: in vivo
# Method in brief: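 Male SD rats, 3 per compound, 180–240 g, single iv dose at 1 mg/kg, dosing volume 5 mL/kg. Blood sampled at 2, 5, 15, 30 min and 1, 2, 4, 6, 8, 10, 24 h, then centrifuged at 4 °C. Plasma protein-precipitated and analysed by LC/MS/MS in SRM mode with internal standard. AUC(0-t) obtained by noncompartmental analysis.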
# [9] = Half life in Sprague-Dawley rat at 5 mg/kg, po by LC/MS/MS analysis; format: ADME, organism-based; settings: in vivo; method in brief: as §1
# [10] = Half life in Sprague-Dawley rat at 1 mg/kg, iv by LC/MS/MS analysis; format: ADME, organism-based; settings: in vivo; method in brief: as §1
# [11] = Clearance in Sprague-Dawley rat at 5 mg/kg, po by LC/MS/MS analysis; format: ADME, organism-based; settings: in vivo; method in brief: as §1
# [12] = Apparent volume of distribution in Sprague-Dawley rat at 1 mg/kg, iv by LC/MS/MS analysis; settings: in vivo
# [13] = Cmax in Sprague-Dawley rat at 1 mg/kg, iv by LC/MS/MS analysis; format: ADME, organism-based; set-up: dose 1 mg/kg, route intravenous; settings: in vivo; method in brief: as §1
# Rattus norvegicus = assay: Apparent volume of distribution in Sprague-Dawley rat at 5 mg/kg, po by LC/MS/MS analysis; settings: in vivo
IC50 [1] [nM],MRT last [3] [h],clearance [7] [mL/min/kg],AUC(0-t) [8] [ng·h/mL],half-life [10] [h],Vd [12] [L/kg],Cmax [13] [ng/mL],SMILES,other results
1.83,–,–,–,–,–,–,Cc1ccc(CN2CCCC2)cc1NC(=O)c1ccc(Nc2nccc(-c3ccc(OC(F)(F)F)cc3)n2)cc1,–
5.5,1.58,7.69,2200,1.43,0.955,1930,Cc1c(C(=O)Nc2ccc(N3C[C@@H](C)O[C@@H](C)C3)nc2)cccc1-c1ccc(OC(F)(F)F)cc1 [SONIDEGIB],Cmax [2]: 1400 ng/mL; MRT last [4]: 5.4 h; bioavailability [5]: 80.6%; AUC(0-t) [6]: 8830 ng·h/mL; half-life [9]: 4.01 h; CL/F [11]: 9.72 mL/min/kg; Vd(app) (Rattus norvegicus): 3.40593 L/kg
5.16,–,–,–,–,–,–,Cc1ccc(CN2CCCC2)cc1NC(=O)c1ccc(Nc2ncc(F)c(-c3ccc(OC(F)(F)F)cc3)n2)cc1,–
0.97,–,–,–,–,–,–,Cc1ccc(CN2CCN(C)CC2)cc1NC(=O)c1ccc(Nc2nccc(-c3ccc(OC(F)(F)F)cc3)n2)cc1,–
3.12,–,–,–,–,–,–,Cc1ccc(CN2CCCCC2)cc1NC(=O)c1ccc(Nc2ncc(F)c(-c3ccc(OC(F)(F)F)cc3)n2)cc1,–
1.14,4.23,8.37,1890,8.85,6.28,3140,Cc1ccc(CN2CCOCC2)cc1NC(=O)c1ccc(Nc2ncc(F)c(-c3ccc(OC(F)(F)F)cc3)n2)cn1,Cmax [2]: 86.6 ng/mL; MRT last [4]: 7.74 h; AUC(0-t) [6]: 923 ng·h/mL; half-life [9]: 7.24 h; CL/F [11]: 80.8 mL/min/kg; Vd(app) (Rattus norvegicus): 50.45546 L/kg
3.19,–,–,–,–,–,–,Cc1ccc(CN(C)C)cc1NC(=O)c1ccc(Nc2ncc(F)c(-c3ccc(OC(F)(F)F)cc3)n2)cc1,–
0.78,1.98,26.4,625,2.02,4.62,770,Cc1ccc(CN2CCOCC2)cc1NC(=O)c1ccc(Nc2ncc(F)c(-c3ccc(OC(F)(F)F)cc3)n2)nc1,–
11.9,–,–,–,–,–,–,Cc1ccc(CN2CCOCC2)cc1NC(=O)c1ccc(Nc2ncc(C3CC3)c(-c3ccc(OC(F)(F)F)cc3)n2)cc1,–
